Screening results deposited in PubChem BioAssay by Sanford-Burnham Center for Chemical Genomics.
bIAP inhibitor: blocks bovine intestinal alkaline phosphatase activity; purified bovine IAP, CDP-star luminescence, 30 min; inhibition, % at 20 µM; 190,000 tested, under 10 active;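 active means over 50% inhibition of intestinal alkaline phosphatase at 20 µM in the single-dose screen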
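System: purified bovine intestinal alkaline phosphatase (IAP) enzyme; Input: IAP diluted 1/65,000,000 in the well; Measured by: CDP-star luminescence signal; Compound dosing: 20 µM single dose; Incubation: 30 min reaction at room temperature.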
mIAP block: mouse IAP inhibition. purified mouse IAP, CDP-Star luminescence, 30 min. inhibition, % at 10 µM. 330,000 compounds, 0.2% hits. AID 2806;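 active means inhibition of at least 40% at 10 µM in the primary screen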
hIAP inh: blocks human intestinal alkaline phosphatase | P09923 | purified IAP, CDP-Star luminescence, 30 min | inhibition, % at 10 µM | 330,000 compounds, 0.12% hits | AID 2544;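 active means inhibition reaching a set limit with compound at 10 µM in the primary screen, cut at about 35% in these data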
Target sequence (P09923 whole entry, looked up): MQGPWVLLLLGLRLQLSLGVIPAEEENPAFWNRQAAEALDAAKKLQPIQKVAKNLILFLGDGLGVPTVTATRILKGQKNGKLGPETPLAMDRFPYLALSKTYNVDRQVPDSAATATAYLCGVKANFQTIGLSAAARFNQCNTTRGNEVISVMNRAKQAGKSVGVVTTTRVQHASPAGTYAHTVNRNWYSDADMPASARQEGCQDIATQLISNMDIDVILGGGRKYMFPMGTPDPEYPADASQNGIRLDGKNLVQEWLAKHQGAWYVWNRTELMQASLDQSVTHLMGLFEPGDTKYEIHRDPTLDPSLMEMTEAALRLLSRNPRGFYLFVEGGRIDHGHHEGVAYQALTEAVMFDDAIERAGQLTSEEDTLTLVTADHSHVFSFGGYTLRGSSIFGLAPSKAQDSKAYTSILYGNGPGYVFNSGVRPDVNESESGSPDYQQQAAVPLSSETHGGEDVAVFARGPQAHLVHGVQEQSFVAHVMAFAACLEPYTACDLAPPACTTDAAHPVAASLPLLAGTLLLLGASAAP
bIAP act: increases bovine intestinal alkaline phosphatase activity. purified bovine IAP, CDP-star luminescence, 30 min; hits give high values; fold of DMSO-control signal, blank-subtracted. activation factor at 20 µM. 200,000 compounds, 0.17% hits;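 active means activation factor of 2 or more at 20 µM, a signal rise over negative controls twice the positive control's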
mIAP act: mouse IAP activation; activation factor at 10 µM; 330,000 compounds, 0.24% hits; muIAP, CDP-Star luminescence, 30 min; hits give high values; 1 = vehicle-only enzyme signal, 0 = enzyme-free wells;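 active means activation factor of at least 2 at 20 µM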
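Assay system: mouse IAP enzyme; reagent: chemiluminescent substrate CDP-Star; dosing: test compounds delivered from DMSO solution; schedule: 30 min at room temperature; measured by: luminescence from enzymatic CDP-Star hydrolysis; controls: DMSO-only wells and no-enzyme negative control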
hIAP activ: human IAP activation; P09923; purified human IAP, CDP-Star luminescence, 30 min; hits give high values; 1 = vehicle-only enzyme, 0 = enzyme-free background; activation factor at 10 µM; 330,000 compounds, 0.16% hits; AID 2524;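 active means activation factor of the enzyme at least 2-fold when tested at 20 µM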
hIAP act conf: human IAP activation confirmation; shares compounds with hIAP activ; purified IAP, CDP-Star luminescence, 30 min; hits give low values; activation (%Activity, negative = activation), % at 8.3 µM; 880 compounds, 10% hits; AID 434926;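 active means at least twofold enzyme activation in any of six single-dose repeats, which the averaged readout prints as negative percent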
Of the large screens only hits and unclear results are named; the others gave an inactive call (follow-up assays come after a bar, where shown). Compounds with a hit are over-represented: about 0.79% of the library has one in this group of screens.

COc1ccc(-c2nc(NC(=O)c3n[nH]c(=O)c4ccccc34)sc2C)cc1	hIAP activ 2.1 | hIAP act conf inactive
COc1cccc(CNC(=O)COC(=O)c2cc(Br)c(Br)s2)c1	none (no result: bIAP inhibitor, bIAP act)
CCOc1ccccc1OCC(=O)OCC(=O)NNC(=O)c1ccc([N+](=O)[O-])cc1	none (no result: bIAP inhibitor, bIAP act)
Cc1ccc(C(=O)Cn2c(=N)n(N)c3ccccc32)cc1	none (no result: bIAP inhibitor, bIAP act)
Nc1ccccc1-c1nnc(-c2ccc(-c3ccccc3)cc2)o1	hIAP activ 2 | hIAP act conf inactive
CCc1cc2ccc(C)cc2nc1SCC(=O)N1CCN(C(=O)c2ccco2)CC1	hIAP activ 2.1 | hIAP act conf inactive
N#CC(C#N)=NNc1ccc([N+](=O)[O-])cc1	hIAP inh 35 (no result: bIAP inhibitor, bIAP act) | hIAP act conf inactive
O=C(N/N=C/c1ccc(O)c(O)c1)c1cc(-c2ccccc2)nc2ccccc12	hIAP inh 77.6 (no result: bIAP inhibitor, bIAP act) | hIAP act conf inactive
CCc1ccc2c(c1)C(=O)C(=O)N2CC(=O)Nc1ccc(NC(=O)c2ccccn2)cc1	none
COC(=O)/C(C#N)=C/c1c(Oc2cc(C)cc(C)c2)nc2ccccn2c1=O	hIAP activ 2 (no result: bIAP inhibitor, bIAP act) | hIAP act conf inactive
CCn1c(C)nc2cc(C(=O)N/N=C/c3cccc(O)c3O)ccc21	hIAP activ 2.6 | hIAP act conf -43
Cc1cc(C)n2nc(CC(=O)NNC(=O)COc3cccc(C)c3C)nc2n1	hIAP activ 2.1 (no result: bIAP inhibitor, bIAP act) | hIAP act conf inactive
Cc1ccc(NC(=O)c2nc[nH]c2C(=O)NCCCNC(=O)c2[nH]cnc2C(=O)Nc2ccc(C)cc2)cc1	none (no result: bIAP inhibitor, bIAP act)
CC(=O)Nc1cccc(C(=O)NNC(=O)c2n[nH]c(=O)c3ccccc23)c1	hIAP activ 2.33 (no result: bIAP inhibitor, bIAP act) | hIAP act conf -124.9
CCOc1cccc(/C=C2\NC(=S)N(c3ccccc3)C2=O)c1O	none (no result: bIAP inhibitor, bIAP act)
Cc1ccc(O)c(N/C=C/C(=O)c2ccc(F)cc2)c1	hIAP activ 2.85 (no result: bIAP inhibitor, bIAP act) | hIAP act conf -119.6
O=C(CCCN1C(=O)c2ccccc2C1=O)NCCCn1ccnc1	none
C=CCn1c(SCC(=O)c2c(N)n(C)c(=O)n(C)c2=O)nc2sc(C)c(C)c2c1=O	none
CCOc1ccc(C2Nc3ccc4ccccc4c3-c3c2c(=O)oc2ccccc32)cc1 (stereo not drawn)	none
Cn1nccc1C(=O)N1CCN(c2ccccc2F)CC1	hIAP inh 46 (no result: bIAP inhibitor, bIAP act) | hIAP act conf inactive
O=C(NNC(=S)NCc1ccco1)c1ccc(Cl)s1	none
O=C(COc1ccc2c3c(c(=O)oc2c1)CCCC3)N1CCN(c2ccccc2)CC1	hIAP inh 36.9 (no result: bIAP inhibitor, bIAP act) | hIAP act conf inactive
Cc1ccc(-n2ncc3c(NNC(=O)c4ccco4)ncnc32)cc1C	hIAP activ 2.48 (no result: bIAP inhibitor, bIAP act) | hIAP act conf inactive
CCn1c(Cc2ccccc2)nnc1SC(C)C(=O)NC1CC1 (stereo not drawn)	none (no result: bIAP inhibitor, bIAP act)
Cc1sc(NC(=O)C2CCCCC2C(=O)O)c(C(N)=O)c1-c1ccc(C(C)C)cc1 (stereo not drawn)	none
CCN(CC)C(=O)C(=O)N/N=C/c1ccc(Cl)cc1Cl	hIAP activ 2.12 | hIAP act conf inactive
Cc1cc(Br)ccc1SCC(=O)OC/C(O)=C(\C#N)c1nc2ccccc2[nH]1	hIAP activ 2.4 (no result: bIAP inhibitor, bIAP act) | hIAP act conf -67
CC(O)c1cccc(NC(=O)CCC(=O)O)c1 (stereo not drawn)	none
COc1ccc(NC(=O)CN(C)S(=O)(=O)c2ccc3[nH]c(=O)oc3c2)cc1	none (no result: bIAP inhibitor, bIAP act)
O=C(/C=C/c1cn(CC(O)CN2CCCCC2)c2ccccc12)c1cccs1 (stereo not drawn)	none (no result: mIAP block, hIAP inh, mIAP act, hIAP activ)
CC(=O)n1cc(N(C(=O)CCl)c2ccc([N+](=O)[O-])cc2)c2ccccc21	none (no result: bIAP inhibitor, bIAP act)
COC(=O)[C@H](Cc1c[nH]c2ccccc12)NC(=O)NCc1ccc(OC)cc1	none (no result: bIAP inhibitor, bIAP act)
COc1ccc(NC(=S)NNC(=O)c2nnn(-c3ccccc3)c2C)cc1	hIAP activ 2.1 | hIAP act conf inactive
Cc1noc(-c2ccccc2)c1NC(=O)Nc1ccccc1	none (no result: bIAP inhibitor, bIAP act)
CN1CCN(c2nc(-c3ccc(Br)cc3)nnc2-c2ccccc2)CC1	none
COCCn1nnnc1C(c1cc2c(C)cc(C)cc2[nH]c1=O)N1CCCCCC1 (stereo not drawn)	none
